Measured values published in ChEMBL document CHEMBL4610093, “Bioreductively Activatable Prodrug Conjugates of Combretastatin A-1 and Combretastatin A-4 as Anticancer Agents Targeted toward Tumor-Associated Hypoxia” (J Nat Prod, 2020).

Tests used:
[1] = Stability of the compound in pH 7.4 potassium phosphate buffer assessed as compound hydrolysis after 48 hrs; type: physicochemical; settings: read-out: Drug degradation
[2] = Inhibition of bovine brain tubulin polymerisation preincubated for 15 mins followed by GTP addition and measured for 20 mins by turbidimetry based spectrophotometric method; design: species or system Bos taurus
How it was run: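 Bovine brain tubulin at 1.0 mg/mL (10 µM) in 0.8 M monosodium glutamate (pH 6.6) with 4% DMSO and compound. Preincubated 15 min at 30 °C, chilled, then 0.4 mM GTP added. Temperature jumped from 0 to 30 °C; turbidity at 350 nm followed for 20 min. IC50 is the concentration halving extent of assembly.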

[3] = target: T1, NADPH-cytochrome P450 oxidoreductase (Rattus norvegicus, UniProt P00388); test: Substrate activity at rat NADPH-cytochrome P450 oxidoreductase expressed in supersomes assessed as compound cleavage after 90 mins in anaerobic condition by HPLC analysis; settings: read-out: Drug degradation
T1 sequence (P00388 whole entry): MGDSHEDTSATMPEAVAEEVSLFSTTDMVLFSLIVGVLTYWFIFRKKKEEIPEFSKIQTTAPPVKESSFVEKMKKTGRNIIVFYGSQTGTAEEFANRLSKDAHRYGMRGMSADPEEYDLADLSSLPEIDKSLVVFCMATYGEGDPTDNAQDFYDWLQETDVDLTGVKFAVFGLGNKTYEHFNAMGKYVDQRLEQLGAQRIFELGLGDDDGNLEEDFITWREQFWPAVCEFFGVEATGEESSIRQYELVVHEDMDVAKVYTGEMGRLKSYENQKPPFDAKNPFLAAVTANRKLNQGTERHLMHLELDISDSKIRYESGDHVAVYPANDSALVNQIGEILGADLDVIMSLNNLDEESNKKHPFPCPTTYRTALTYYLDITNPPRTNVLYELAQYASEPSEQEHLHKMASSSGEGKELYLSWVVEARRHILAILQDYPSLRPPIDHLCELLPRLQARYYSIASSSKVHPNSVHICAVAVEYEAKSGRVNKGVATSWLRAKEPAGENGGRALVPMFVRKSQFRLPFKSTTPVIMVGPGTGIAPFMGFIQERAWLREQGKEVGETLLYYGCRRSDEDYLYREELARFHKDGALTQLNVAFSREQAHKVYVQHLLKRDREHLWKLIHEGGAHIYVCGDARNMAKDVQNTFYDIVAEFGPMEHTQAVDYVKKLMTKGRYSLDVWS
How it was run: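 Rat POR supersomes (0.006 U) with 0.8 mM NADPH, acting on compound diluted from 10 mM DMSO stock into 200 mM potassium phosphate pH 7.4 with 0.1% Triton X-100 and 400 µM protocatechuic acid. Made anaerobic by N2 evacuation/sparging plus 0.08 U protocatechuate dioxygenase. Incubated at 37 °C, quenched with acetonitrile, quantified by HPLC against standard curves; no-POR controls.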

A549 [4] = test: Cytotoxicity against human A549 cells incubated for 52 hrs in oxic condition by sulforhodamine B assay; type: functional; settings: A549, 52 h
How it was run: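 Normoxic arm: A549 cells at 6000 cells/well, 2 h attachment. Serial dilutions from DMSO stocks, top final concentration 50 µg/mL, in duplicate. Drug exposure 4 h under 95% air/5% CO2, then 48 h aerobic culture. Cytotoxicity read by SRB.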

A549 [5] = test: Cytotoxicity against human A549 cells incubated for 4 hrs in anoxic condition followed by oxic exposure for 48 hrs by sulforhodamine B assay; type: functional
How it was run: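 Anoxic arm: A549 cells handled in an anaerobic chamber (≤10 ppm O2) with medium and plates preconditioned ≥48 h. 6000 cells/well, 2 h attachment. Serial dilutions from DMSO stocks, top final concentration 50 µg/mL, in duplicate. 4 h anaerobic drug exposure, then 48 h aerobic, then SRB readout.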

A549 [6] = test: Ratio of GI50 for human A549 cells in oxic condition to GI50 for anoxic condition; type: functional
How it was run: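 A549 cells at 6000 cells/well. Drug exposure 4 h either anaerobic (≤10 ppm O2, preconditioned medium and plates) or under 95% air/5% CO2, then 48 h aerobic. SRB cytotoxicity read in duplicate, top final concentration 50 µg/mL. Ratio taken as oxic over anoxic value.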

Tubulin (Homo sapiens) [7] = target: T2, Tubulin (Homo sapiens) (UniProt P68371+Q9H4B7+P0DPH7+P68366+Q13509+Q71U36+P04350+Q3ZCM7+P07437+P68363+Q9BQE3+Q6PEY2+Q13885+Q9BVA1+Q9BUF5); test: Inhibition of [3H]colchicine binding to tubulin (unknown origin) at 5 uM incubated for 10 mins by scintillation counting relative to control; type: protein-complex assay
How it was run: (§1)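 Purified tubulin at 1.0 µM with 5.0 µM [3H]colchicine, in 1.0 M monosodium glutamate (pH 6.6), 0.5 mg/mL BSA, 0.1 M glucose-1-phosphate, 1.0 mM MgCl2, 1.0 mM GTP and 5% DMSO. Incubated 10 min at 37 °C, then filter-bound radioactivity counted. Percent inhibition taken against no-inhibitor controls, corrected for filter binding without tubulin.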

Tubulin (Homo sapiens) [8] = target: T2, Tubulin (Homo sapiens); test: Inhibition of [3H]colchicine binding to tubulin (unknown origin) at 1 uM incubated for 10 mins by scintillation counting relative to control; type: protein-complex assay; how it was run: as §1
4T1 [9] = test: Induction of vascular damage in mouse 4T1 cells harboring firefly luciferase reporter gene implanted BALB/C mouse assessed as reduction in light emission at 120 mg/kg, ip measured after 4 hrs by Bioluminescence imaging analysis; type: functional; design: scale not given: the % may be the effect or the level left
How it was run: (§2)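 Orthotopic 4T1-luc mammary fat pad tumours (10–12 mm) in female BALB/c mice. Single IP dose of 120 mg/kg in saline given right after baseline imaging. Dynamic BLI over about 20 min after subcutaneous D-luciferin (120 mg/kg), repeated with fresh luciferin at 4, 24 and 48 h. Signal compared by area under the light emission curve.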

4T1 [10] = test: Induction of vascular damage in mouse 4T1 cells harboring firefly luciferase reporter gene implanted BALB/C mouse assessed as reduction in light emission at 120 mg/kg, ip measured up to 72 hrs by Bioluminescence imaging analysis; type: functional; design: scale not given: the % may be the effect or the level left; how it was run: as §2
4T1 [11] = test: Induction in necrosis in tumor of BALB/C mouse implanted with mouse 4T1 cells harboring firefly luciferase reporter gene at 120 mg/kg, ip measured after 72 to 96 hrs by hematoxylin and eosin staining based assay (reference value: 46%); type: functional

Row | Structure (SMILES) | degraded at 48 h [1] [%] | IC50 [2] [nM] | metabolised at 1.5 h [3] [%] | GI50 (A549 [4]) [nM] | GI50 (A549 [5]) [nM] | RatioGI50 (A549 [6]) | inhibition (Tubulin (Homo sapiens) [7]) [%] | inhibition (Tubulin (Homo sapiens) [8]) [%] | Activity (4T1 [9]) [%] | Activity (4T1 [10]) [%] | Activity (4T1 [11]) [%]
1 | COc1cc(/C=C\c2ccc(OC)c(OCc3ccc([N+](=O)[O-])s3)c2OC(C)C)cc(OC)c1OC | 1.59 | 12000 | 1.1 | 1900 | 300 | 6.3 | – | – | – | – | –
2 | COc1cc(/C=C\c2ccc(OC)c(OCc3ccc([N+](=O)[O-])s3)c2OS(=O)(=O)c2ccc(C)cc2)cc(OC)c1OC | 0.25 | > 20000 | – | 440 | 520 | 0.85 | – | – | – | – | –
3 | COc1ccc(/C=C\c2cc(OC)c(OC)c(OC)c2)cc1OCc1ccc([N+](=O)[O-])s1 | 0.35 | > 20000 | 2.7 | 110 | 32 | 3.4 | 26 | – | – | – | –
4 | COc1ccc(/C=C\c2cc(OC)c(OC)c(OC)c2)c(OCc2ccc([N+](=O)[O-])s2)c1O | 0 | 1700 | 14.2 | 170 | 280 | 0.61 | 92 | 53 | – | – | –
5 | COc1cc(/C=C\c2ccc(OC)c3c2OC(c2ccc([N+](=O)[O-])s2)O3)cc(OC)c1OC (stereo not drawn) | – | 1700 | – | 46 | 33 | 1.4 | 25 | – | – | – | –
6 | COc1ccc(/C=C\c2cc(OC)c(OC)c(OC)c2)cc1OP(=O)([O-])[O-].[Na+].[Na+] [FOSBRETABULIN DISODIUM] | – | – | – | – | – | – | – | – | >99 | >90 | 70
7 | COc1cc(/C=C\c2ccc(OC)c(OC(C)c3ccc([N+](=O)[O-])s3)c2O)cc(OC)c1OC (stereo not drawn) | 0 | 6200 | 25.5 | 310 | 51 | 6.1 | 72 | – | – | – | –
8 | COc1ccc(/C=C\c2cc(OC)c(OC)c(OC)c2)c(OC(C)c2ccc([N+](=O)[O-])s2)c1O (stereo not drawn) | 0.5 | 840 | 5.6 | 180 | 260 | 0.69 | 90 | 34 | – | – | –
9 | COc1ccc(/C=C\c2cc(OC)c(OC)c(OC)c2)cc1O [COMBRETASTATIN A4] | – | – | – | 4.7 | 6.1 | – | – | – | – | – | –
10 | COc1cc(/C=C\c2ccc(OC)c(OC(C)(C)c3ccc([N+](=O)[O-])s3)c2OC(C)C)cc(OC)c1OC | 4.03 | 9500 | 7.6 | 1500 | 490 | 3.1 | – | – | – | – | –
11 | COc1ccc(/C=C\c2cc(OC)c(OC)c(OC)c2)cc1OC(C)c1ccc([N+](=O)[O-])s1 (stereo not drawn) | – | > 20000 | 4.1 | 150 | 38 | 4 | 15 | – | – | – | –
